# Test results: PMC4029506 (Bioorganic & medicinal chemistry, 2014)
# What was measured:
# [1] = previously observed; cited from earlier work
# [2] = system: cannabinoid CB2 receptor; conditions: cited from earlier work
# [3] = system: vanilloid receptors; conditions: cited from earlier work
# [4] = system: P450 2C9; conditions: cited from earlier work
# [5] = system: human ether-a-go-go related gene (hERG); conditions: cited from earlier work
# [6] = system: P450 3A4; conditions: cited from earlier work
# [7] = system: FAAH; conditions: cited from earlier work
# [8] = system: cannabinoid CB1 receptor; conditions: cited from earlier work
# [9] = system: P450 2D6; conditions: cited from earlier work
# [10] = Hemiketal / hydrate; type: physicochemical; conditions: for hydrate (gem diol) formation at 24 h: 7% D2O–DMSO-d6, 24 h; for hydrate (gem diol) formation initially: 7% D2O–DMSO-d6, initially; for hemiketal formation: in CD3OD
# [11] = target: T1, purified recombinant rat FAAH (rFAAH) (Rattus norvegicus, UniProt P97612); experiment: FAAH enzyme inhibition assay; type: biochemical; conditions: for fold loss in activity / fold less potent than 3 against FAAH: relative to 3
# T1 sequence (P97612 30-579 limits assumed): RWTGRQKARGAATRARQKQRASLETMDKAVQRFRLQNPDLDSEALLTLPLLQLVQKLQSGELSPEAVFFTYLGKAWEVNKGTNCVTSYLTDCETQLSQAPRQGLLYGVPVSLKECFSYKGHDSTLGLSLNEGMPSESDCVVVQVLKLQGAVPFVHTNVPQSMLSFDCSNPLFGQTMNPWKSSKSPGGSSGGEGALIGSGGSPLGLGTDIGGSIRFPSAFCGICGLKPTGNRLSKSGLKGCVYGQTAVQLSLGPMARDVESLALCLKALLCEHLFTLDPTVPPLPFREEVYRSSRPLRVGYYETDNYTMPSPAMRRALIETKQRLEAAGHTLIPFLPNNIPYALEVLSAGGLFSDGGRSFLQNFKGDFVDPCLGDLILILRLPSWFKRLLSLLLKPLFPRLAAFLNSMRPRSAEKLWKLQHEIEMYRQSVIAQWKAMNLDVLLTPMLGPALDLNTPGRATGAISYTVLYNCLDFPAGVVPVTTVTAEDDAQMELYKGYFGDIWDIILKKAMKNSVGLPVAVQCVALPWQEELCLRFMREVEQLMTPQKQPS
# [12] = Racemization after dissolution in a variety of solvents; type: physicochemical; conditions: 5% Et3N in EtOAc
# [13] = Epimerization in assay buffer without enzyme, monitored by chiral HPLC; type: physicochemical; conditions: assay buffer pH 9.1, without enzyme, 30 min
# In short: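 Test compound dissolved in DMSO and added to assay buffer (pH 9.1) with no enzyme. Enantiopurity was followed by chiral HPLC over a 30 min exposure. Loss of enantiomeric excess is reported as percent change.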
# [14] = system: serine hydrolases in the mouse brain proteome including KIAA1363, MAGL, and ABHD6; experiment: Activity-based protein profile; type: biochemical; conditions: both enantiomers; mouse brain proteome 1 mg/mL, FP-rhodamine 100 nM, 10 nM to 100 μM
smiles,measurement,setting,value
O=C(CCCCCCc1ccccc1)c1ncc(-c2ccccn2)o1 [compound 2],hydrated (gem diol) state in solution,[1],do not adopt a hydrated (gem diol) state
same,binding to CB2,[2],does not bind
same,binding to vanilloid receptors,[3],does not bind
same,inhibition of P450 2C9,[4],does not inhibit
same,inhibition of hERG,[5],does not inhibit
same,inhibition of P450 3A4,[6],does not inhibit
same,antinociception in FAAH knockout mice,[7]; FAAH knockout mice,No antinociception
same,in vivo activity,[7],antinociceptive and anti-inflammatory activity
same,levels of anandamide in vivo,[7],increases
same,binding to CB1,[8],does not bind
same,inhibition of P450 2D6,[9],does not inhibit
"O=C(c1ncc(-c2ccccn2)o1)[C@H]1CCc2cc(Oc3ccccc3)ccc2C1 [compound 3, reference compound]",hydrate (gem diol) or hemiketal formation,[10]; CD3OD and 7% D2O–DMSO-d6,no detectable
O=C(c1ncc(-c2ccccn2)o1)C1CCc2cc(Oc3ccccc3)ccc2O1 (stereo not drawn) [compound 14],fold loss in activity / fold less potent than 3 against FAAH,[11],8 fold
same,fold reduction in activity upon introduction of the C5-pyridine substituent (14 vs 16),[11]; relative to 16,2 fold
same,hydrate (gem diol) formation at 24 h,[10],25%
same,hydrate (gem diol) formation initially,[10],no gem diol detected
same,hemiketal formation,[10],34%
same,racemization within the first hour,[12],significant racemization
same,time to complete epimerization,[12]; continued exposure,≤ 48 h
same,total change in ee (loss of enantiopurity),[13],−4.4%
same,selectivity for FAAH over all other serine hydrolases,[14],> 200 fold
COC(=O)c1cccc(-c2cnc(C(=O)C3CCc4cc(Oc5ccccc5)ccc4O3)o2)n1 (stereo not drawn) [compound 15],hydrate (gem diol) formation at 24 h,[10],27%
same,hydrate (gem diol) formation initially,[10],no gem diol detected
same,hemiketal formation,[10],45%
O=C(c1ncco1)C1CCc2cc(Oc3ccccc3)ccc2O1 (stereo not drawn) [compound 16],hydrate (gem diol) formation at 24 h,[10],13%
same,hydrate (gem diol) formation initially,[10],no gem diol detected
same,hemiketal formation,[10],38%
same,total change in ee (loss of enantiopurity),[13],−6.8%
O=C(c1ncc(-c2ccccn2)o1)C1COc2cc(OCc3ccccc3)ccc2C1 (stereo not drawn) [compound 46],potency relative to the unsubstituted parent oxazoles,[11]; installation of the pyridine substituent at C5,roughly equipotent
same,fold less active than either 2 or 3,[11]; relative to 2 or 3,4 fold
same,fold loss in activity / fold less potent than 3 against FAAH,[11],2- to 4 fold
same,total change in ee (loss of enantiopurity),[13],−4.8%
O=C(c1ncc(-c2ccccn2)o1)C1COc2cc(Oc3ccccc3)ccc2C1 (stereo not drawn) [compound 47],fold loss in activity / fold less potent than 3 against FAAH,[11],2- to 4 fold
same,total change in ee (loss of enantiopurity),[13],−1.7%
same,selectivity for FAAH over all other serine hydrolases,[14],> 200 fold
O=C(c1ncc(I)o1)C1COc2cc(Oc3ccccc3)ccc2C1 (stereo not drawn) [compound 54],fold difference in potency between the two enantiomers,[11]; FAAH inhibition,1.6 fold
